# Assay results gathered from unrelated publications.
# Each line is one published result; the experiments were not run side by side.
# Target: cGMP-dependent protein kinase 1 (PRKG1, Homo sapiens, UniProt Q13976)
# One construct used (Q13976 1-671): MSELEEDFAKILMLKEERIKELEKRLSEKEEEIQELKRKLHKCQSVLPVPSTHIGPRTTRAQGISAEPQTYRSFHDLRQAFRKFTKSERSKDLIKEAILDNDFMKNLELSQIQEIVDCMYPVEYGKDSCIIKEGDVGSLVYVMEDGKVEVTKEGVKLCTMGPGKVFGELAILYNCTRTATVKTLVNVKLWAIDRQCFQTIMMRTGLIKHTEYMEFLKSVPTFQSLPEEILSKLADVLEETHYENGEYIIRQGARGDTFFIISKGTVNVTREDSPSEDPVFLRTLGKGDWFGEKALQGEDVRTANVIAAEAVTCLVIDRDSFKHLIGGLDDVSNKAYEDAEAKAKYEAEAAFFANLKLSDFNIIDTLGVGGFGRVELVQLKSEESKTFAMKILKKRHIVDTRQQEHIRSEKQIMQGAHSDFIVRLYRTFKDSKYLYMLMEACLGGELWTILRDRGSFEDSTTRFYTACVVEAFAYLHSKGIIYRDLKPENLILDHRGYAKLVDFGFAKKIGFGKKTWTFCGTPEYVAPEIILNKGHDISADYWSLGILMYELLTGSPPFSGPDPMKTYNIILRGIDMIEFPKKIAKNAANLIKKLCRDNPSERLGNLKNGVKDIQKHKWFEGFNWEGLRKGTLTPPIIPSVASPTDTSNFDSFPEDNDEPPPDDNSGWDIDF
SMILES,assay,setting,remaining binding [%]
C[C@@H](c1ccc(-n2cnc3c(N)ncnc32)cc1)N1CCc2nn(C)c(Cc3ccccc3)c2C1=O,"binding, competition with immobilised ligand",0.1 µM,82
CCCOc1ccc([C@H]2[C@H](C(=O)O)[C@@H](c3ccc4c(c3)OCO4)CN2CC(=O)Nc2c(CC)cccc2CC)cc1,"cell-free assay, competition with immobilised ligand",1 µM,88
Nc1ncc2c(n1)-c1c([nH]c3ccc(C#CC4CC4)cc13)CCCC2,"binding, competition with immobilised ligand",1 µM,86
CC1CCCN1c1nccc(-c2cnn3ncccc23)n1 (stereo not drawn),binding,1 µM,89
O=C(c1ccc(Nc2ncc(Cl)c(-c3ccc(Cl)s3)n2)cc1)N1CCC(N2CCCC2)CC1,"binding, competition with immobilised ligand",1 µM,100
COc1cc(-c2cn(C3CCc4c(F)cccc4N(CC(F)(F)F)C3=O)nn2)ccc1-n1cnc(C)c1 (stereo not drawn),"cell-free assay, competition with immobilised ligand",1 µM,100
O=C(NCCCN1CCOCC1)c1ccc(Nc2ncc(Cl)c(-c3ccc(Cl)s3)n2)cc1,"binding, competition with immobilised ligand",1 µM,100
CCOC(=O)c1cc2cc(-c3cc(C(=O)NCc4ccc(C(=O)O)cc4)nn3C)ccc2[nH]1,"cell-free assay, competition with immobilised ligand",0.1 µM,91
Cc1cnc(Nc2ccc(C(=O)N3CCC(N4CCCC4)CC3)cc2)nc1-c1cc2ccccc2s1,"binding, competition with immobilised ligand",1 µM,100
C[C@@H]1CCN(c2nccc(-c3cnn4ncccc34)n2)C1,binding,1 µM,68
O=C(Nc1c[nH]nc1C(=O)NC1CCNCC1)c1cc(F)cc(F)c1,"binding, competition with immobilised ligand",1 µM,100
CCN1CCN(Cc2ccc(C(=O)Nc3ccc(C)c(Oc4ccc5c(c4)CC(=O)N5)c3)cc2C(F)(F)F)CC1,"binding, competition with immobilised ligand",1 µM,100
COc1cnc(Nc2cccc(S(N)(=O)=O)c2)nc1N1CCN(c2ccccc2)CC1,"binding, competition with immobilised ligand",1 µM,100
Cc1cnn2ncc(-c3ccnc(N(C)C)n3)c2c1,binding,1 µM,99
COc1cnc(Nc2cccc(S(N)(=O)=O)c2)nc1N1CCN(c2ccccc2)C(=O)C1,"binding, competition with immobilised ligand",1 µM,100
Cc1c(C(=O)O)cc(-c2ccc(C3CCNCC3)cc2)c2ccc(-c3ccc(C(F)(F)F)cc3)cc12,"binding, competition with immobilised ligand",1 µM,97
c1cnn2ncc(-c3ccnc(N4CCC45COC5)n3)c2c1,binding,1 µM,89
CS(=O)(=O)NCC[C@H](NC(=O)c1cncc2c1cnn2-c1ccc(F)cc1)c1ccnc(S(C)(=O)=O)c1,"cell-free assay, competition with immobilised ligand",1 µM,96
N[C@H]1CCN(c2nccc(-c3cnn4ncccc34)n2)C1,binding,1 µM,89
COc1ccc2c(c1)O[C@@H](c1ccc(OC)c(OC)c1)C[C@H]2NC(=O)C1(c2ccc3c(c2)OC(F)(F)O3)CC1,"cell-free assay, competition with immobilised ligand",1 µM,100
F[C@@H]1CCN(c2nccc(-c3cnn4ncccc34)n2)C1,binding,1 µM,90
